Reference: ChEMBL document CHEMBL4184326, “Development of Thioaryl-Based Matrix Metalloproteinase-12 Inhibitors with Alternative Zinc-Binding Groups: Synthesis, Potentiometric, NMR, and Crystallographic Studies” (J Med Chem, 2018)
Activity calls are given as the source filed them. The rule behind the calls is not given here.

Key:
[1] = target: 72 kDa type IV collagenase (Homo sapiens, UniProt P08253); assay: Inhibition of recombinant human MMP-2 using Mca-Lys-Pro-Leu-Gly-Leu-Dap(Dnp)-Ala-Arg-NH2 as substrate preincubated for 3 hrs followed by substrate addition measured every 10 secs for 15 mins by fluorometric assay
Chain of 72 kDa type IV collagenase (P08253 whole entry): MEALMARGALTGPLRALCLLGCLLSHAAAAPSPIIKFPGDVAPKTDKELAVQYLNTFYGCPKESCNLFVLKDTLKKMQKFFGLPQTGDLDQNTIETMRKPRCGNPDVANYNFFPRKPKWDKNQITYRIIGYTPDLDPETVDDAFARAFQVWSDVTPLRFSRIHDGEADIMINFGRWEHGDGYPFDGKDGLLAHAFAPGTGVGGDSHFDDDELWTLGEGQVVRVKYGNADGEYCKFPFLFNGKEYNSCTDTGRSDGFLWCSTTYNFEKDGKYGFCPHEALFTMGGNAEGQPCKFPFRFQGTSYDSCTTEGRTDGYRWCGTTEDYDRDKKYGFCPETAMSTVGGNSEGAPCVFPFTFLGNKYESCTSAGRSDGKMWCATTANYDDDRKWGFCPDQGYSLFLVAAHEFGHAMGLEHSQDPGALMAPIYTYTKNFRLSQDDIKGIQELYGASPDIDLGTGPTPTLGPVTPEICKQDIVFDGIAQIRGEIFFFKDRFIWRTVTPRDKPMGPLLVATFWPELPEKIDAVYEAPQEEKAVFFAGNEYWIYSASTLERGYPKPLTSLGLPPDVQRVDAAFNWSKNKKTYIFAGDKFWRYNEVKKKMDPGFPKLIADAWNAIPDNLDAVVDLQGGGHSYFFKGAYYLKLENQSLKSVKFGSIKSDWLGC

[2] = target: Matrix metalloproteinase-9 (Homo sapiens, UniProt P14780); assay: Inhibition of recombinant human MMP-9 using Mca-Lys-Pro-Leu-Gly-Leu-Dap(Dnp)-Ala-Arg-NH2 as substrate preincubated for 3 hrs followed by substrate addition measured every 10 secs for 15 mins by fluorometric assay
Chain of Matrix metalloproteinase-9 (P14780 whole entry): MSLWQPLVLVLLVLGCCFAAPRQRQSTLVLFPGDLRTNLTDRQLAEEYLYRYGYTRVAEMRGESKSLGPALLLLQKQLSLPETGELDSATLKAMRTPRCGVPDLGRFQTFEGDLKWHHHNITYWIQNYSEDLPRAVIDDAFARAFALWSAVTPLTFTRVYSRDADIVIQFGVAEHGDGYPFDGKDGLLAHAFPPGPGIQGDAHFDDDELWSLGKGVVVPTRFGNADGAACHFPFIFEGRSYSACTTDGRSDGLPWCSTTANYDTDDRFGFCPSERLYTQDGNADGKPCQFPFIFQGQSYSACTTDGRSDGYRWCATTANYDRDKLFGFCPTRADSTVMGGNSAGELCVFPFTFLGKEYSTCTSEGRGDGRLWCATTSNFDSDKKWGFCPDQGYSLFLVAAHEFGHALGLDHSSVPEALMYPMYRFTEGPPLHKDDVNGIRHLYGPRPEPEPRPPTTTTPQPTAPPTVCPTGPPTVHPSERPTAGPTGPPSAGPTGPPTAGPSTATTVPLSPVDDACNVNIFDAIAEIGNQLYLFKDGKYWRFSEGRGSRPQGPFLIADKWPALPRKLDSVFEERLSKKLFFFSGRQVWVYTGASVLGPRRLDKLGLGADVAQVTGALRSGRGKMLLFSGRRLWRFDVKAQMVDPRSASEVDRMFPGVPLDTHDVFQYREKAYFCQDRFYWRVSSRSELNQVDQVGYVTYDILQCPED

[3] = target: Macrophage metalloelastase (Homo sapiens, UniProt P39900); assay: Inhibition of recombinant human MMP-12 using Mca-Lys-Pro-Leu-Gly-Leu-Dap(Dnp)-Ala-Arg-NH2 as substrate preincubated for 3 hrs followed by substrate addition measured every 10 secs for 15 mins by fluorometric assay
Chain of Macrophage metalloelastase (P39900 whole entry): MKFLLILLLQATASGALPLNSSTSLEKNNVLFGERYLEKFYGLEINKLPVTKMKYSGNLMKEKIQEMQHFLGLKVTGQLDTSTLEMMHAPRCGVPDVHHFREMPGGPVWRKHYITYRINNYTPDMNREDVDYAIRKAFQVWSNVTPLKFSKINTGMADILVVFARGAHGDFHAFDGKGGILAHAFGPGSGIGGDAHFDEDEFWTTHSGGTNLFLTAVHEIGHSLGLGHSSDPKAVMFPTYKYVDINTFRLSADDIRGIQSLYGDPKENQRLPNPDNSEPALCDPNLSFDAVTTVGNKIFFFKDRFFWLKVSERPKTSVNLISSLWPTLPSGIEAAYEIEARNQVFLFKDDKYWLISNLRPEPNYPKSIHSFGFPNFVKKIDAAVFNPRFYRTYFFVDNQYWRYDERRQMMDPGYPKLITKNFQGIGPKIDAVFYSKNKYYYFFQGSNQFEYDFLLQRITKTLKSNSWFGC

[4] = Metal chelating activity assessed as compound-Zn2+ complex formation by measuring free metal ion levels at compound to metal molar ratio 10 at pH 6 by potentiometric titration method
[5] = Protonation constant, log K of the compound; type: physicochemical; conditions: 60% w/w DMSO/H2O
Summary of the method: (§1)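 pH-potentiometric titration in 60% w/w DMSO/H2O, 25.0 ± 0.1 °C, I 0.1 M KCl, 0.1 M KOH titrant. Glass electrode calibrated with HCl/KOH via Gran's method. Ligand (4−7) × 10−4 M at Zn:L 0:1, 1:1 and 1:2, in duplicate. pKw 15.75. Constants were fitted in Hyperquad with a Zn(II) hydrolysis model included.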

[6] = Metal chelating activity assessed as compound-Zn2+ complex formation at 1:1 metal to compound molar ratio at pH 3 to 8 by potentiometric titration method; summary of the method: as §1
[7] = Metal chelating activity assessed as compound-Zn2+ complex formation at 1:2 metal to compound molar ratio at pH 3 to 8 by potentiometric titration method; summary of the method: as §1
[8] = Metal chelating activity assessed as compound-Zn2+ complex formation at 1:1 metal to compound molar ratio at pH 3 to 8 by 1H NMR method
Interstitial collagenase = target: T1, Interstitial collagenase (Homo sapiens, UniProt P03956); assay: Inhibition of recombinant human MMP-1 using Mca-Lys-Pro-Leu-Gly-Leu-Dap(Dnp)-Ala-Arg-NH2 as substrate preincubated for 3 hrs followed by substrate addition measured every 10 secs for 15 mins by fluorometric assay
T1 sequence (P03956 whole entry): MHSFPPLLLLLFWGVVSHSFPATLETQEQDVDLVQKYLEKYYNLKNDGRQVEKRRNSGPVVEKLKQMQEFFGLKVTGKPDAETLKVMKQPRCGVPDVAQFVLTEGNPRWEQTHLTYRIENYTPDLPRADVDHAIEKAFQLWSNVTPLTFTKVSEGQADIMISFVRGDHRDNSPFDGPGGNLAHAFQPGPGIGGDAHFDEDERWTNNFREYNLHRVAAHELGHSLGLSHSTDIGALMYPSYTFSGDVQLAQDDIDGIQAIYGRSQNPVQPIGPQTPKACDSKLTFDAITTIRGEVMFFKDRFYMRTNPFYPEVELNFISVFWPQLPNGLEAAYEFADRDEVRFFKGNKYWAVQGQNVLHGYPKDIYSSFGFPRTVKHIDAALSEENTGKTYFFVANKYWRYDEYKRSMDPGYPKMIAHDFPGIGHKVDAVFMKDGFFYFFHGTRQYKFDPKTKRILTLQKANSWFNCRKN

[9] = target: Matrix metalloproteinase-14 (Homo sapiens, UniProt P50281); assay: Inhibition of recombinant human MMP-14 catalytic domain using Mca-Lys-Pro-Leu-Gly-Leu-Dap(Dnp)-Ala-Arg-NH2 as substrate preincubated for 3 hrs followed by substrate addition measured every 10 secs for 15 mins by fluorometric assay
Homo sapiens [10] = species: Homo sapiens; assay: Selectivity ratio of IC50 for recombinant human MMP-9 to IC50 for recombinant human MMP-12
Homo sapiens [11] = species: Homo sapiens; assay: Selectivity ratio of IC50 for recombinant human MMP-2 to IC50 for recombinant human MMP-12
Homo sapiens [12] = species: Homo sapiens; assay: Selectivity ratio of IC50 for recombinant human MMP-14 catalytic domain to IC50 for recombinant human MMP-12
[13] = Drug level in KCl/DMSO/water solution treated with 2-(2-((4'-Methoxy-[1,1'-biphenyl]-4-yl)sulfonyl)phenyl)-acetic hydroxamic acid; type: physicochemical; conditions: buffer

SMILES	IC50 [1]	IC50 [2]	IC50 [3]	log(activity) [4]	log K [5]	Activity [6]	Activity [7]	Activity [8]	IC50 (Interstitial collagenase)	IC50 [9]	Ratio IC50 (Homo sapiens [10])	Ratio IC50 (Homo sapiens [11])	Ratio IC50 (Homo sapiens [12])	Drug metabolism [13]
COc1ccc(-c2ccc(S(=O)(=O)c3ccccc3CC(=O)NS(C)(=O)=O)cc2)cc1	3.6 µM	3.7 µM	3.5 µM	6.56	5.5	Active	Active	Active						
COc1ccc(-c2ccc(S(=O)(=O)c3ccccc3CP(=O)(O)O)cc2)cc1			0.6 µM											
COc1ccc(-c2ccc(Sc3ccccc3CC(=O)NS(=O)(=O)C(F)(F)F)cc2)cc1	46 µM	50 µM	2.1 µM	6.75	< 2	Active	inactive	Active						
COc1ccc(-c2ccc(S(=O)(=O)c3ccccc3CC(=O)O)cc2)cc1				6.1		Active	Active							Metabolite_Detected
COc1ccc(-c2ccc(Sc3ccccc3C(CCC(=O)O)C(=O)O)cc2)cc1 (centres undefined)	0.66 µM	2.96 µM	0.026 µM	6.04		Active	Active							
COc1ccc(-c2ccc(S(=O)(=O)c3ccccc3C(CCC(=O)O)C(=O)O)cc2)cc1 (centres undefined)	1.35 µM	14.3 µM	0.51 µM	6.14		Active	Active							
COc1ccc(-c2ccc(Sc3ccccc3CC(=O)NS(C)(=O)=O)cc2)cc1		18 µM	3.3 µM	6.1	5.5	Active	inactive	Active						
COc1ccc(-c2ccc(S(=O)(=O)c3ccccc3C(=O)CS(C)(=O)=O)cc2)cc1	> 10 µM	> 10 µM	> 10 µM											
COc1ccc(-c2ccc(S(=O)(=O)c3ccccc3CC(=O)NS(=O)(=O)C(F)(F)F)cc2)cc1	2.5 µM	24.5 µM	7.5 µM	6.91	< 2	Active	inactive	Active						

Results, then the molecule that gave them:

IC50 [1]	IC50 [2]	IC50 [3]	log(activity) [4]	log K [5]	Activity [6]	Activity [7]	Activity [8]	IC50 (Interstitial collagenase)	IC50 [9]	Ratio IC50 (Homo sapiens [10])	Ratio IC50 (Homo sapiens [11])	Ratio IC50 (Homo sapiens [12])	Drug metabolism [13]	SMILES
230 µM	332 µM	230 µM												COc1ccc(-c2ccc(Sc3ccccc3C(=O)CS(C)(=O)=O)cc2)cc1
		0.004 µM	6.04	10.29	Active	Active		250 µM	2 µM					COc1ccc(-c2ccc(Sc3ccccc3CC(=O)NO)cc2)cc1
0.67 µM	5.8 µM	0.033 µM	6.05	9.03 to 9.35	Active	Active		260 µM	40 µM	176	20	1200		COc1ccc(-c2ccc(Sc3ccccc3C3CCC(=O)N(O)C3=O)cc2)cc1 (centres undefined)
		0.04 µM	6.04		Active	inactive								COc1ccc(-c2ccc(Sc3ccccc3CC(=O)O)cc2)cc1
0.414 µM	1.43 µM	0.04 µM	6.13	9.03 to 9.35	Active	Active		> 10 µM	4 µM					COc1ccc(-c2ccc(S(=O)(=O)c3ccccc3C3CCC(=O)N(O)C3=O)cc2)cc1 (centres undefined)
0.25 µM	1.12 µM	0.25 µM												COc1ccc(-c2ccc(Sc3ccccc3CP(=O)(O)O)cc2)cc1
